Measured values gathered from unrelated publications.
Compare with care: the assays were run in different laboratories.

Compound	system	conditions	quantity	value
CCN1CCN(Cc2ccc(NC(=O)c3ccc(C)c(NC(=O)c4cncc(-c5cccs5)c4)c3)cc2C(F)(F)F)CC1	mouse, plasma	intraperitoneal, 10 mg/kg, single dose	Tmax	30 min
CC(C(=O)Nc1c(F)cccc1F)N1CCN(c2ccccc2)CC1 (stereo not shown)	female C57BL/6 mouse, plasma	intraperitoneal, 10 mg/kg, single dose	Tmax	15 min
Nc1ncn([C@H]2C[C@H](O)[C@@H](CO)O2)c(=O)n1	female C57BL/6 mouse, plasma	intravenous, 0.4 mg/kg	Tmax	4.98 min
Cc1c(N(C)C)ccc2cc(C(=O)NS(=O)(=O)c3ccccc3-c3ccccc3)oc12	Caco-2	2 µM, 2 h, pH 7.2	efflux ratio	0.7
C[C@H]1O[C@@H](O[C@H]2[C@@H](O)C[C@H](O[C@H]3[C@@H](O)C[C@H](O[C@H]4CC[C@@]5(C)[C@H](CC[C@@H]6[C@@H]5C[C@@H](O)[C@]5(C)[C@@H](C7=CC(=O)OC7)CC[C@]65O)C4)O[C@@H]3C)O[C@@H]2C)C[C@H](O)[C@@H]1O	Caco-2	5 µM, 2 h	efflux ratio	50.7
Cl.[2H]C([2H])([2H])CC(=O)c1cnc(NC(=O)C2CC2)cc1Nc1cccc(-c2ncn(C([2H])([2H])[2H])n2)c1OC	human, plasma	oral, 10 mg, multiple doses, once daily, fasted	Cmax	99.5 ng/mL
CC(C)NCC(O)COc1cccc2ccccc12 (stereo not shown)	Caco-2	5 µM, 2 h	efflux ratio	0.72
CN1CC[C@@H](c2c(O)cc(O)c3c(=O)cc(-c4ccc(C(F)(F)F)cc4Cl)oc23)[C@@H]1CO	human, plasma	oral, 50 mg, patients	Cmax	86.3 ng/mL
N#C[C@@]12C[C@@H]1[C@@H](n1cnc3c(N[C@@H](C4CCC4)C4CC4)nc(I)nc31)[C@H](O)[C@@H]2O	Caco-2	–	efflux ratio	2.76
Cc1c(C(=O)O)ccc2c3n(nc12)[C@@H]1[C@H](C3)N(CC2CC2)[C@@]2(C(=O)Nc3cc(Cl)ccc32)[C@H]1c1cccc(Cl)c1F	female minipig, plasma	intravenous	Vd	0.94 L/kg
CNC(=O)n1ccc2cc(Oc3ccnc(NC(=O)c4ccc(C5CCN(CCO)CC5)cc4)c3)c(OCCOC)cc21	human, plasma	oral, 35 mg, single dose, fasted, healthy volunteers	Cmax	9.82 ng/mL
CC(=O)N[C@H]1CC[C@H](NC(=O)CN2CCN(c3nncc(-c4ccc(C)cc4)n3)CC2)CC1	male human, plasma	oral, 100 mg, single dose, fasted	Cmax	1070 ng/mL
C=CS(=O)(=O)c1ccc(Nc2nc(OCC3CCCCC3)c3nc[nH]c3n2)cc1	male BALB/c mouse, plasma	intravenous, 20 mg/kg, single dose	Tmax	4.8 min
CC(C)n1c(Nc2cccnc2)nc2cnc(Nc3ccc(N4CCN(C)CC4)cc3)nc21	male human, plasma	oral, 150 mg, single dose	Cmax	76.1 ng/mL
CCOC(=O)c1cc(Cl)cc(NC(=O)c2sc(Cl)cc2S(=O)(=O)N(C)c2ccc(OCC)c(OC)c2)c1	male C57BL/6 mouse, brain	intraperitoneal, 10 mg/kg	Tmax	15 min
Cn1cc(Nc2nc(N)nc(-c3cccc(-n4ccc5cc(C6CC6)cc(F)c5c4=O)c3CO)n2)cn1	human, plasma	oral, 600 mg, single dose, fasted, suspension	Cmax	5360 ng/mL
CC(C)C[C@H](NC(=O)[C@@H]1COCCCCCC(=O)NCC(=O)N2CCC[C@H]2C(=O)N1)C(=O)[C@@]1(C)CO1	Caco-2	10 µM, 2 h, pH 7.4	efflux ratio	~22
COc1ccc([C@@H](O)c2cc(-c3ncnc4cc(N5CCOCC5)ccc34)c(F)cc2Cl)nn1	human, plasma	oral, 150 mg, single dose, patients	Cmax	1460 ng/mL
CCOc1ccc(N(C)S(=O)(=O)c2cc(Cl)sc2C(=O)Nc2cc(Cl)cc(C(=O)O)c2)cc1OC	male C57BL/6 mouse, brain	intraperitoneal, 10 mg/kg	Tmax	15 min
